Active and inactive are the calls of the source. The calls are words filed in the database; no cut-off is given here.
Tests used:
[1] = tested on: HCT-116; experiment: Antitumor activity against human HCT116 cells after 48 hrs by SRB assay; assay type: functional; settings: HCT-116, 48 h
Summary of the method: (§1)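 Run at NCI in the 60-line human tumour panel. Five concentrations at 10-fold dilutions starting from 10^-4 M, with continuous exposure for 48 h. Growth was read by sulforhodamine B protein staining. GI50 (+50% growth), TGI (0% growth) and LC50 were interpolated from the curves, and MG-MID is the arithmetic mean across all tested lines.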

[2] = tested on: MDA-N; experiment: Antitumor activity against human MDA-N cells after 48 hrs by SRB assay; assay type: functional; summary of the method: as §1
[3] = tested on: MDA-MB-231; experiment: Antitumor activity against human MDA-MB-231 cells after 48 hrs by SRB assay; assay type: functional; settings: MDA-MB-231, 48 h; summary of the method: as §1
[4] = tested on: UACC-62; experiment: Antitumor activity against human UACC62 cells after 48 hrs by SRB assay; assay type: functional; settings: UACC-62, 48 h; summary of the method: as §1
[5] = tested on: MOLT-4; experiment: Antitumor activity against human MOLT4 cells after 48 hrs by SRB assay; assay type: functional; settings: MOLT-4, 48 h; summary of the method: as §1
[6] = tested on: LOX IMVI; experiment: Antitumor activity against human LOXIMVI cells after 48 hrs by SRB assay; assay type: functional; summary of the method: as §1
[7] = tested on: RPMI-8226; experiment: Antitumor activity against human RPMI8226 cells after 48 hrs by SRB assay; assay type: functional; settings: RPMI-8226, 48 h; summary of the method: as §1
[8] = tested on: MDA-MB-435; experiment: Antitumor activity against human MDA-MB-435 cells after 48 hrs by SRB assay; assay type: functional; settings: MDA-MB-435, 48 h; summary of the method: as §1
[9] = tested on: HT-29; experiment: Antitumor activity against human HT29 cells after 48 hrs by SRB assay; assay type: functional; settings: HT-29, 48 h; summary of the method: as §1
[10] = tested on: Hs-578T; experiment: Antitumor activity against human HS578T cells after 48 hrs by SRB assay; assay type: functional; summary of the method: as §1
[11] = tested on: M14; experiment: Antitumor activity against human M14 cells after 48 hrs by SRB assay; assay type: functional; settings: M14, 48 h; summary of the method: as §1
[12] = tested on: KM12; experiment: Antitumor activity against human KM12 cells after 48 hrs by SRB assay; assay type: functional; settings: KM12, 48 h; summary of the method: as §1
[13] = Antitumor activity against human HL60(TB) cells after 48 hrs by SRB assay; assay type: functional, HL-60(TB); settings: HL-60, 48 h
Summary of the method: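 NCI 60-cell-line primary screen: five concentrations at 10-fold dilutions starting from 10^-4 M. Cells exposed to drug continuously for 48 h. Growth estimated by sulforhodamine B protein assay. GI50 is the interpolated molar concentration giving +50% growth, TGI the concentration giving 0% growth, and LC50 the concentration giving 50% net cell death.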

[14] = tested on: Malme-3M; experiment: Antitumor activity against human MALME3M cells after 48 hrs by SRB assay; assay type: functional; summary of the method: as §1
[15] = tested on: SK-MEL-2; experiment: Antitumor activity against human SK-MEL-2 cells after 48 hrs by SRB assay; assay type: functional; settings: SK-MEL-2, 48 h; summary of the method: as §1
[16] = tested on: SK-MEL-28; experiment: Antitumor activity against human SK-MEL-28 cells after 48 hrs by SRB assay; assay type: functional; settings: SK-MEL-28, 48 h; summary of the method: as §1
[17] = Antitumor activity against human NCI60 cells after 48 hrs by SRB assay; assay type: functional; settings: NCI60, 48 h; for TGI: read-out: pTGI (converted); summary of the method: as §1
[18] = Antitumor activity against human MCF7/ADR-RES cells after 48 hrs by SRB assay; assay type: functional; settings: NCI/ADR-RES; summary of the method: as §1
[19] = tested on: Tru-Pr1; experiment: Effect on cell cycle in human […] cells at 10 uM after 48 hrs by FACS analysis; assay type: functional, cell-based
Summary of the method: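 TSU-Pr1 prostate carcinoma cells (5×10^5) in exponential growth were treated for 48 h. They were then centrifuged, fixed in ice-cold 70% ethanol, treated with lysis buffer containing RNase, and stained with propidium iodide. DNA content and cell-cycle phases were read by flow cytometry.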

[20] = tested on: T47D; experiment: Antitumor activity against human T47D cells after 48 hrs by SRB assay; assay type: functional; summary of the method: as §1
[21] = tested on: UACC-257; experiment: Antitumor activity against human UACC257 cells after 48 hrs by SRB assay; assay type: functional; settings: UACC-257, 48 h; summary of the method: as §1
[22] = tested on: SW-620; experiment: Antitumor activity against human SW620 cells after 48 hrs by SRB assay; assay type: functional; settings: SW-620, 48 h; summary of the method: as §1
[23] = tested on: SK-MEL-5; experiment: Antitumor activity against human SK-MEL-5 cells after 48 hrs by SRB assay; assay type: functional; settings: SK-MEL-5, 48 h; summary of the method: as §1
[24] = tested on: MCF7; experiment: Antitumor activity against human MCF7 cells after 48 hrs by SRB assay; assay type: functional; settings: MCF7, 48 h; summary of the method: as §1
[25] = tested on: SR; experiment: Antitumor activity against human SR cells after 48 hrs by SRB assay; assay type: functional; summary of the method: as §1
[26] = tested on: K562; experiment: Antitumor activity against human K562 cells after 48 hrs by SRB assay; assay type: functional; settings: K562, 48 h; summary of the method: as §1
[27] = tested on: COLO 205; experiment: Antitumor activity against human COLO205 cells after 48 hrs by SRB assay; assay type: functional; settings: COLO 205, 48 h; summary of the method: as §1

COc1ccc2cc(CN3CCC(C4CCN(Cc5ccc6cc(OC)ccc6c5)CC4)CC3)ccc2c1
GI50 [1]: 3.47 µM
GI50 [2]: 1700 nM
GI50 [3]: 3.31 µM
GI50 [4]: 1910 nM
GI50 [5]: 2190 nM
GI50 [6]: 2820 nM
GI50 [7]: 1740 nM
GI50 [8]: 1910 nM
GI50 [9]: 3.39 µM
GI50 [10]: 10.7 µM
GI50 [11]: 2450 nM
GI50 [12]: 3.24 µM
GI50 [13]: 2630 nM
GI50 [14]: 2290 nM
GI50 [15]: 6.46 µM
GI50 [16]: 2630 nM
GI50 [17]: 2950 nM
TGI [17]: 9.77 µM
GI50 [18]: 13.2 µM
Activity [19]: inactive
GI50 [20]: 1780 nM
GI50 [21]: 2040 nM
GI50 [22]: 3.16 µM
GI50 [23]: 1480 nM
GI50 [24]: 5.25 µM
GI50 [25]: 1230 nM
GI50 [26]: 501 nM
GI50 [27]: 1620 nM

c1ccc2c(CNCCCCCCCCNCc3cccc4ccccc34)cccc2c1
GI50 [17]: 2400 nM
TGI [17]: 5.25 µM

c1ccc2c(CNCCCCCCCCCCCCNCc3cccc4ccccc34)cccc2c1
GI50 [17]: 2190 nM
TGI [17]: 4.37 µM

COc1ccc2cc(CNCCCCCCNCc3ccc4cc(OC)ccc4c3)ccc2c1
GI50 [17]: 603 nM
LC50 [17]: 4.07 µM
TGI [17]: 1.74 µM

c1ccc2c(CNCCCN3CCN(CCCNCc4cccc5ccccc45)CC3)cccc2c1
GI50 [17]: 6610 nM
LC50 [17]: 43.7 µM
TGI [17]: 19.5 µM

c1ccc2cc(CNCCOCCOCCNCc3ccc4ccccc4c3)ccc2c1
GI50 [17]: 1700 nM
LC50 [17]: 10 µM
TGI [17]: 3.72 µM

c1ccc2c(CN3CCC(C4CCN(Cc5cccc6ccccc56)CC4)CC3)cccc2c1
GI50 [17]: 1950 nM
LC50 [17]: 9.55 µM
TGI [17]: 4.27 µM

COc1ccc2cc(CNCCCCCCCCCCCCNCc3ccc4cc(OC)ccc4c3)ccc2c1
GI50 [17]: 15500 nM
LC50 [17]: 55 µM
TGI [17]: 29.5 µM

c1ccc2c(CNCCCCCCNCc3cccc4ccccc34)cccc2c1
GI50 [17]: 5370 nM
LC50 [17]: 29.5 µM
TGI [17]: 12.3 µM

O=C1c2c(O)ccc(O)c2C(=O)c2c(NCCNCCO)ccc(NCCNCCO)c21 [MITOXANTRONE]
GI50 [17]: 47.9 nM
TGI [17]: 0.692 µM

c1ccc2cc(CN3CCC(C4CCN(Cc5ccc6ccccc6c5)CC4)CC3)ccc2c1
GI50 [17]: 2880 nM
LC50 [17]: 25.1 µM
TGI [17]: 8.32 µM

COc1ccc2cc(CNCCCN3CCN(CCCNCc4ccc5cc(OC)ccc5c4)CC3)ccc2c1
GI50 [17]: 1100 nM
LC50 [17]: 5.62 µM
TGI [17]: 2.45 µM

COc1cc(NS(C)(=O)=O)ccc1Nc1c2ccccc2nc2ccccc12 [AMSACRINE]
GI50 [17]: 229 nM
TGI [17]: 3.39 µM

COc1ccc2cc(CNCCCCCCCCNCc3ccc4cc(OC)ccc4c3)ccc2c1
GI50 [17]: 1150 nM
LC50 [17]: 6.31 µM
TGI [17]: 2.4 µM

COc1ccc2cc(CNCCOCCOCCNCc3ccc4cc(OC)ccc4c3)ccc2c1
GI50 [17]: 724 nM
LC50 [17]: 5.25 µM
TGI [17]: 1.91 µM

Source: ChEMBL document CHEMBL1140056, “Design, synthesis, and antitumor activity of new bis-aminomethylnaphthalenes” (2008)
